# Screening data as filed in PubChem BioAssay.
# Compounds with a hit are over-represented: about 2.4% of the library has one in this group of screens.
# MT stabilize HCS – stabilizes microtubules in HeLa cells. % tubulin-high responders, % at 10 µM. hit rate 0.83% among 200,000. HeLa tubulin immunostaining HCS, 24 h; share of cells brighter than vehicle mean+2SD. AID 2205;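 active = plate Z-score above 3 for both tubulin-high and condensed-nucleus cell shares, with cell loss under 80%, at 10 µM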;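 note: anti alpha tubulin signal scored within the nucleus-defined area of each cell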
# HMGR II inh – E. faecalis class II HMG-CoA reductase inhibition. purified E. faecalis HMGR, NADPH absorbance 340 nm kinetic. inhibition, % at 10 µM. hit rate 0.41% among 190,000. AID 1066;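 active = inhibition above a set limit, the median over all tested compounds plus 3 SD, cut at about 9.5% in these data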;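 note: enzyme runs in reverse so mevalonate oxidation gives rising NADPH absorbance; 0% = complete reaction with DMSO and 100% = background rate lacking mevalonate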
# bCat nuc transl – modulators of beta-catenin nuclear translocation; hit rate 0.3% among 190,000; HeLa beta-catenin nuclear translocation, immunofluorescence imaging; AID 1665; nuclear translocation activity, % at 5 µM;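 active = nuclear translocation activity above 50% at 5 µM, with a well cell count of 50 or more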;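 note: per-cell ratio of nuclear to cytoplasmic median beta-catenin stain intensity; plate controls were DMSO negative control for no effect and GSK-3 inhibitor IX positive control for full effect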
#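 Technique: fluorescence imaging of beta-catenin antibody stain plus DAPI / Material: human HeLa cell line / Incubation: compound treatment 24 h, 37°C, 5% CO2 / Read-out basis: % activation of per-cell nuclear versus cytoplasmic median beta-catenin signal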
# PGE2 EP2 inh – inhibitors of human EP2 prostaglandin E2 receptor; P43116; C6 glioma cells expressing human EP2, cAMP TR-FRET; cells stimulated with saturating PGE2; inhibition, % at 25 µM; hit rate 0.52% among 260,000;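 active = percent inhibition above 40 after rounding to a whole number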;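 note: rat C6 glioma host cells with rolipram phosphodiesterase inhibitor present; the protocol text gives 20 µM as final concentration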
# Target sequence (P43116 whole entry, looked up): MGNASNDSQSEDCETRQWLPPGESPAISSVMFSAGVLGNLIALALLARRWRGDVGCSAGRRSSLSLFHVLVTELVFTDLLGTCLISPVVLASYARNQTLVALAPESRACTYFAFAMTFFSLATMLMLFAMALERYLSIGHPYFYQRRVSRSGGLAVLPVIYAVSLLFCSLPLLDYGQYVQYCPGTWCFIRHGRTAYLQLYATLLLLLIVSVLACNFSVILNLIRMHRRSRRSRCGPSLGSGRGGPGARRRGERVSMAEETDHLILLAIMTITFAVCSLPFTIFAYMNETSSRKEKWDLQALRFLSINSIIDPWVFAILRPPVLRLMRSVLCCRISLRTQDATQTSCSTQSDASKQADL
# TbHK1 inh – T. brucei hexokinase 1 inhibition | recombinant TbHK1, G6PDH-coupled NADH A340 | inhibition, % at 10 µM | hit rate 0.11% among 220,000 | AID 1430;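 active = inhibition of 50% or more in the single-dose primary screen; inactive = inhibition below 50%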
# EP2 mod – modulators of human EP2 prostaglandin E2 receptor. hit rate 0.83% among 260,000. EP2-expressing cells, cAMP HTRF FRET, PGE2 co-stimulation. induction, % at 25 µM. P43116;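 active = compounds whose cAMP rise, as percent of the full-agonist control response, exceeds 60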;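 note: rat C6 glioma line stably carrying human EP2 under a CMV promoter; the protocol text gives 20 µM as final concentration; 100% = response of wells given 1 µM PGE2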
# * marks the source's active call; other numbers are inactive results; nt = not tested or not shown; ! = not active in a repeat.
SMILES,MT stabilize HCS,HMGR II inh,bCat nuc transl,PGE2 EP2 inh,TbHK1 inh,EP2 mod
C/C(CCN1CCCCc2nc(C)c(C)cc21)=N\O[C@@H](C)c1cn([C@H](CO)Cc2ccccc2)nn1,2.3,-5.1,-5.0,-5.1,-3.7,20.4
CCn1c(SCC(=O)O)nnc1-c1ccc(Cl)cc1Cl,nt,nt,nt,10.3,nt,25.6
COc1ccc(NC(=O)CN(c2ccc([N+](=O)[O-])cc2)S(=O)(=O)c2ccccc2)c(OC)c1,2.1,-4.2,3.6,6.0,32.4,15.9
CC1(C)CC[C@]2(CO)[C@@H](O)C[C@]3(C)C(=CCC4[C@@]5(C)CC[C@H](O)C(C)(C)C5CC[C@]43C)[C@@H]2C1 (stereo not given in full),nt,nt,nt,52.6*,nt,nt
Cc1ccc(-n2c(SCC(=O)NC3CCCCC3)nnc2-c2ccco2)cc1,nt,nt,nt,16.4,nt,26.5
O=C1C(Cl)=C(Sc2nnc3c4ccccc4c4ccccc4c3n2)C(=O)c2ccccc21,nt,nt,nt,58.4*,nt,-45.8
O=C(COc1ccccc1[N+](=O)[O-])N/N=C/c1ccc(O)c([N+](=O)[O-])c1,3.7,1.9,-0.3,11.4,-12.6,6.9
COc1cc(OC)c2c(=O)cc(-c3ccccc3)oc2c1,0.6,-6.5,3.1,nt,-26.8,-6.3
CCC(=O)c1ccc(-c2ccccc2)cc1,2.7,-5.8,-0.4,11.9,-0.4,-6.9
O=C(O)C(Cc1ccccc1)N1C(=O)C2CCCCC2C1=O (stereo not given),4.2,16.9*,0.6,8.2,1.0,19.0
Cc1nc(SCC(=O)Nc2ccccc2C)n[nH]1,nt,nt,nt,17.8,nt,5.5
Cc1nc2ncccn2c1-c1csc(Nc2ccccc2)n1,19.0*,-2.6,4.9,4.5,-8.8,-46.0
Cc1cc(C)n2nc(-c3ccc(Br)cc3)c(Br)c2n1,nt,nt,nt,11.0,nt,-103.3
C(=N\N1CCN(C2c3ccccc3-c3ccccc32)CC1)/c1ccncc1,3.8,0.3,-2.4,9.4,-17.0,61.1*
COc1ccc(NC(=S)NCCc2ccc(Cl)cc2)c(OC)c1,3.8,-1.8,-3.5,57.5*,4.1,-40.3
CCc1ccccc1NC(=O)Cn1nnc(C(=O)NCc2cccs2)c1N,29.8*,-0.2,0.7,5.9,-6.3,5.3
COc1cc(-c2nnc3n2N=C(c2ccccc2)CS3)cc(OC)c1OC,45.9*,-2.3,92.9*,9.0,-8.7,29.7
Cc1ccc2cc(CN(C(=O)c3cccs3)C3CCCCC3)c3nnnn3c2c1,nt,nt,nt,6.4,nt,42.5
CCN1CCCC1CN(Cc1cc2ccc(C)cc2[nH]c1=O)C(=S)NCc1ccccc1 (stereo not given),nt,nt,nt,5.2,nt,-31.2
CCC(c1nnnn1C(C)(C)C)N(Cc1ccc(F)cc1)Cc1cc2c(C)ccc(C)c2[nH]c1=O (stereo not given),nt,nt,nt,18.1,nt,29.5
CCOc1ccc2c(c1)C(c1cccnc1)=NNC(c1ccc(C)cc1)=N2,nt,nt,nt,11.0,nt,-18.2
CC1c2ccsc2CCN1Cc1ccc(N2CCOCC2)c(F)c1 (stereo not given),nt,nt,nt,3.7,nt,-72.5
CC12CCC(O)CC1=CCC1C2CCC2(C)C1CCC21CCC(=O)O1 (stereo not given),3.3,3.2,-5.6,6.2,31.0,-17.6
COc1ccc(-c2cc(C)nc3c(-c4ccccc4)cnn23)cc1,2.0,-1.1,0.3,5.8,5.0,16.9
CCOC(=O)C(C)n1ncc2c3sc(C)cc3n(Cc3ccc(F)cc3)c2c1=O (stereo not given),nt,nt,nt,nt,nt,65.3*
SMILES,MT stabilize HCS,HMGR II inh,bCat nuc transl,PGE2 EP2 inh,TbHK1 inh,EP2 mod
CCOc1ccccc1C1CC(=O)NC2=C1C(=O)CCC2 (stereo not given),57.5*,-1.5,22.5,17.4,7.4,33.0
CCc1cc(C(=O)OC)c(NC(=O)C2CC(=O)NN2Cc2ccccc2)s1 (stereo not given),0.9,-4.3,1.0,7.3,-7.3,63.3*
COCCSc1nnc(Cc2ccc3c(c2)OCO3)o1,nt,nt,nt,6.5,nt,-0.9
Cc1cc(C)cc(Nc2c(F)c(F)c(F)c(F)c2C(=O)O)c1,1.8,9.6*,0.1,4.3,-4.4,25.3
Cc1nn(CC(=O)N2CCCCC2C)c(=O)c2cc3occc3n12 (stereo not given),nt,nt,nt,1.9,nt,-16.4
CCOc1ccc2ccccc2c1CNCCN1CCOCC1,2.0,10.3*,-1.3,3.3,-0.3,0.9
C/C(N[O-])=C(\C)[N+]([O-])=[Fe].CC(=N\[O-])/C(C)=N/[O-].[NH2-].c1c[nH+]c[n-]1,nt,nt,nt,44.4*,nt,-8.6
CCC(C(=O)N1CCC(n2nc(-c3ccco3)ccc2=O)CC1)c1ccccc1 (stereo not given),nt,nt,nt,nt,nt,-25.2
C/C(=N\[N-]C(=[SH+])SCc1ccccc1)c1ccccn1.[Cl][Cu],nt,nt,nt,87.7*,nt,-47.5
CCOc1ccccc1NC(=O)CSc1nc(C)nc2sc(C)c(C)c12,nt,nt,nt,5.5,nt,72.6*
COc1ccc(Cl)cc1S(=O)(=O)N1CCCC1,2.2,-1.8,nt,5.5,-6.1,15.6
